# KCNK9 block – KCNK9 potassium channel inhibitors, primary screen, HEK293 cells, thallium flux; Potassium channel subfamily K member 9 (Homo sapiens), Q9NPC2; FluxOR thallium flux fluorescence; hits give low values; B-score at 10 µM; 310,000 compounds, 1.2% hits; AID 488922, 2010;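 active = ratio B-score over 3 SD below the library mean, with starting fluorescence within 5 SD of its mean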;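 note: negative B-score means less thallium flux so channel inhibition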
# Target sequence (Q9NPC2 whole entry, looked up): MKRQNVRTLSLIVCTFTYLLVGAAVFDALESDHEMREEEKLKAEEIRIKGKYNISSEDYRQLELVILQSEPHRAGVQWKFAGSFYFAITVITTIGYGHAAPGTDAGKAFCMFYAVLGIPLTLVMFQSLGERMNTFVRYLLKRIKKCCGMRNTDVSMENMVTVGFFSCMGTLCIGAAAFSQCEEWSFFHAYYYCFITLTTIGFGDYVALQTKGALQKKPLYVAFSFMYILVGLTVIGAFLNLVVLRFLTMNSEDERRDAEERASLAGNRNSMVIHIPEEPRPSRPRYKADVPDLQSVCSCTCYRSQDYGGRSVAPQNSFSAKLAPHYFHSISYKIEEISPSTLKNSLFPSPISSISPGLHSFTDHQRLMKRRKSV
# Kir21 inh – inhibitors of mouse Kir2.1 inward-rectifier potassium channel. Inward rectifier potassium channel 2 (Mus musculus), P35561. 310,000 compounds, 0.85% hits. HEK293-Kir2.1, FluxOR thallium flux fluorescence; hits give low values. B-score at 10 µM;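 active = fluorescence ratio B-score at or below minus 3 SD of library scores, with starting-brightness B-score within 2 SD, cut at about -4.2 in these data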;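 note: channel flux triggered by added potassium and thallium sulfate stimulus; B-score of peak minus minimum fluorescence over baseline after thallium stimulus; more negative B-score means stronger Kir2.1 block with less thallium influx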
# KCNQ1 pot – potentiators or activators of KCNQ1 channel, primary screen, cell-based, thallium flux, high-throughput; Potassium voltage-gated channel subfamily KQT member 1 (Homo sapiens), P51787; B-score at 10 µM; CHO-K1 KCNQ1, thallium flux FluxOR fluorescence; hits give high values; AID 2648, 2010; 310,000 compounds, 0.35% hits;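 active = fluorescence ratio B-score, a plate-corrected score, at least three library SD, with initial intensity B-score within 5 SD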
#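 Test system: CHO-K1 cells stably expressing KCNQ1 / Medium: assay buffer / Also added: depolarizing K+/Tl+ stimulus, K2SO4 and Tl2SO4 each 12.5 mM in 5x stock / Incubation: 90 min dye loading and 20 min compound exposure, both at room temperature / Signal: thallium influx via FluxOR fluorescence, kinetic imaging / Evaluation: B score of baseline-normalized fluorescence ratio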
# KCNQ1 inh – inhibitors of human KCNQ1 channel, primary screen, cell-based, thallium flux, high-throughput | Potassium voltage-gated channel subfamily KQT member 1 (Homo sapiens), P51787 | CHO-K1 KCNQ1, FluxOR thallium flux fluorescence; hits give high values | B-score at 10 µM | 310,000 compounds, 1.3% hits | AID 2642, 2010;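 active = compounds whose thallium flux B-score, printed positive for inhibition, exceeds three library SD while starting fluorescence stays within three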;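 note: channel opened by potassium depolarization with thallium stimulus after 20 min compound exposure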
# hERG rescue – hERG rescue from dofetilide block, primary screen, cell-based, CHO-hERG, FluxOR thallium flux, dofetilide IC70. Voltage-gated inwardly rectifying potassium channel KCNH2 (Homo sapiens), Q12809. dofetilide IC70 present. activation (rescue from dofetilide block), less the hit threshold, % at 10 µM. 310,000 compounds, 0.51% hits. AID 1511, 2009;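 active = activation above the mean of controls blocked by dofetilide plus 5 SD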;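 note: thallium influx through hERG after potassium depolarization seen as dye fluorescence rise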
# KCNK3 block – human KCNK3 channel inhibitors, primary screen, CHO cells, FluxOR thallium flux, B-score. AID 602410, 2012. Potassium channel subfamily K member 3 (Homo sapiens), O14649. FluxOR fluorescence; hits give low values. 340,000 compounds, 0.84% hits. B-score at 10 µM;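 active = B-score under library mean minus 4 SD, starting fluorescence ratio at most library mean plus 5 SD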;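 note: more negative B-score means stronger inhibition of thallium flux through KCNK3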
# * = called active by the depositor; i = inactive; . = no result given; ! = not active in a repeat. Shown are actives, neighbours in structure and some others; about 3.8% of the full set was active somewhere.
SMILES,KCNK9 block,Kir21 inh,KCNQ1 pot,KCNQ1 inh,hERG rescue,KCNK3 block
COCc1nc2oc3ccccc3c(=O)c2cc1C(=O)OC,i,-2.2,i,i,-6,i
Cc1ccc(Nc2nc(N)c3ccccc3n2)cc1C,i,-2.3,i,i,-20,i
COc1ccc(-c2c(C)c3ccc(OCC(C)=O)cc3oc2=O)cc1,i,-0.72,i,i,5.7*,.
CCC(C)OC(=O)C[N+](C)(C)CCOC1CC2CCC1(C)C2(C)C (stereo not given),i,-2.1,i,7*,-9,i
COC(=O)C1=C(C)N(C)C(=S)N(C)C1c1cccc(Br)c1 (stereo not given),i,-5*,i,i,-16,i
N#CC1=C(N)N(c2ccccc2)C(c2cccc([N+](=O)[O-])c2)C1(C#N)C#N (stereo not given),i,-9.7*,i,i,-13,i
CC(C)Nc1nc(Oc2ccc(Cl)cc2Cl)cc(C(F)(F)F)n1,i,1.6,i,7*,-10,i
CN(C)c1ccc(N2C(=O)CSC2=S)cc1,i,-0.48,i,i,6.8*,i
O=C(NC(=S)N(Cc1ccccc1)Cc1ccccc1)c1ccccc1F,i,-0.3,13*,i,16*,i
Cc1ccc(C2=NOC(=O)/C2=C\c2ccccc2)cc1,i,0.1,i,i,-6,i
C=CCN(CC=C)C(=S)NC(=O)c1ccc(OC)cc1,i,0.12,13*,i,28*,i
CCOCc1c(C(=O)Nc2ccc(OC)nc2)oc2ccccc12,i,0.27,i,i,-10,i
O=C(c1cccc(OC2CCN(Cc3ccc(F)cc3Cl)CC2)c1)N1CCCC1,i,-4.7*,i,i,-7,i
Cc1ccc(NC(=S)NCCc2ccccc2)c(C)c1,i,-5.1*,i,i,-7,i
CCc1noc(C)c1C(=O)N1CCN(S(=O)(=O)c2ccc(C)cc2)CC1,i,-1.8,i,i,-15,i
COc1ccc(OC)c(Nc2nc(-c3sc(N)nc3C)cs2)c1,-6.7*,0.1,i,i,-9,i
Cc1ccc(NS(=O)(=O)c2ccc(Cl)nc2)c(C)c1,.,.,.,.,.,i
COc1ccccc1C(=O)NNC(=O)CCC(=O)NCc1ccccc1,i,0.08,i,i,-2,i
CC(C)(C)CC(C)(C)n1nnnc1N,.,.,.,.,.,i
Cc1ccnc(NC(=O)CCC(=O)N(CC(=O)NCc2ccc(F)cc2)Cc2ccccc2)c1,i,0.81,i,i,-5,i
O=C(CSCSCC(=O)Nc1ccc2c(c1)OCO2)Nc1ccc2c(c1)OCO2,i,-0.15,i,i,5.0*,i
C/C(=N\NC(=S)Nc1cccc(C)c1)c1ccco1,i,0.88,13*,i,5.8*,i
COc1cc(/C=N/O)ccc1OCc1ccc(Cl)cc1,i,-0.47,i,i,-6,.
COc1ccc(-n2nc(C(=O)NCC(=O)N3CCCC3)c3ccccc3c2=O)cc1Cl,i,-0.15,i,i,-10,i
CN(C(=O)c1ccccc1C(=O)OCC(=O)Nc1cccc(Br)c1)c1ccccc1,.,.,.,.,.,i
SMILES,KCNK9 block,Kir21 inh,KCNQ1 pot,KCNQ1 inh,hERG rescue,KCNK3 block
COC(=O)c1ccc(CNC(=O)Cn2cnc3c(SC)nc(N)nc32)cc1,.,.,.,.,.,i
COc1ccc(S(=O)(=O)Nc2cc3c4c(c2)CCC(=O)N4CCC3)cc1C,i,-0.9,i,i,-11,i
O=C(CNC(=O)Cc1ccccc1)NCC(=O)OCc1ccccc1,i,-0.14,i,i,-1,i
CC[n+]1c(/C=C/N(C)c2ccccc2)oc2ccccc21,i,-5.2,i,8*,-33,i
c1cc2c(cc1C1CCCCC1)c1c3n2CCCNC3CCC1 (stereo not given),i,-4.3*,i,i,-30,i
O=C1C(Cl)=C(N2CCN(c3ccccc3[N+](=O)[O-])CC2)C(=O)c2ccccc21,i,-0.71,i,i,-12,i
COc1ccc2cc(C(C)=O)c(=O)oc2c1,i,0.65,i,i,-3,i
CCOC(=O)/C(=C/c1ccc(OC(=O)c2ccccc2)cc1)C(C)=O,i,-9.4*,i,i,-17,i
O=C(NCC(=O)N1CCN(c2ccccc2)CC1)c1cccs1,i,0.14,i,i,-6,i
CC(=O)c1ccc(S(=O)(=O)N2CCN(c3nn(C)c(=O)n(C)c3=O)CC2)cc1,.,.,.,.,.,i
COc1ccc(CN(C)CC2CCCN(CCc3ccccc3C)C2)cc1O (stereo not given),i,-8.8*,i,i,-3,i
O=C(NC(=S)N1CCc2ccccc21)c1ccccc1,i,3.5,i,i,24*,i
COc1ccc(-c2oc3ccccc3c(=O)c2OC(C)=O)cc1,i,-0.05,41*,i,4,i
Cc1ccc(Cc2c[nH]c(=S)s2)cc1,i,1,38*,i,27*,i
CN(CCO)c1nc(N)c(C#N)c(CC#N)c1C#N,i,-1.1,i,i,-8,i
CCOC(=O)NC(=S)Nc1ccc(C(C)(C)C)cc1Br,i,-0.77,22*,i,11*,i
Brc1cc2c(cc1-c1nc3ccccc3s1)OCO2,-7.1*,-1.9,i,i,-3,i
CCCCCn1c(=N)n(CC(O)COc2ccccc2OC)c2ccccc21 (stereo not given),i,-4.3*!,i,7*!,-26,i
Cc1cccc(NS(=O)(=O)c2c(C)noc2C)c1,i,-1.1,i,i,-4,i
CC(C(=O)OCC(=O)Nc1cccc(S(=O)(=O)N(C)C)c1)N1C(=O)c2ccccc2C1=O (stereo not given),i,-0.91,i,i,-2,i
CN(CCCNC(=O)CCCOc1cc(=O)n(C)c2ccccc12)Cc1ccccc1,i,0.57,8*,i,-7,i
O=[N+]([O-])c1ccc(O)c(C=Nc2ccc3c(c2)OCCO3)c1,i,1,i,i,-10,i
N#C/C(=C\c1ccc(O)cc1)C(=O)N1CCCC1,i,0.74,i,i,-8,i

# Bioassay records from PubChem BioAssay.
